Data taken from ChEMBL document CHEMBL1125797, “Synthesis, characterization and myocardial uptake of cationic bis(arene)technetium(I) complexes” (J Med Chem, 1991).

Columns and labels:
Rattus norvegicus [1] = experiment: Biodistribution of compound in rat blood at 360 min after intravenous administration; type: ADME, organism-based; conditions: in vivo, 6 h
Summary of the method: (§1)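 Time course in Sprague-Dawley rats after lateral tail-vein injection of the 99mTc complex in normal saline (~12.5 μCi/mL) at ~25 μCi/kg. Tissues were sampled at the stated times, washed with saline, blotted, weighed and γ-counted to give percent injected dose per g. Values are averages of male and female rats.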

Rattus norvegicus [2] = experiment: Biodistribution of compound in rat eye at 90 min after intravenous administration; type: ADME, organism-based; conditions: in vivo, 1.5 h; summary of the method: as §1
Rattus norvegicus [3] = experiment: Biodistribution of compound in rat muscle at 45 min after intravenous administration; type: ADME, organism-based, Muscle tissue; conditions: in vivo, 0.75 h
Summary of the method: (§2)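 Rats received the 99mTc complex in normal saline (~12.5 μCi/mL) by lateral tail vein injection at ~25 μCi/kg and were killed by cervical dislocation at the stated time. Tissues were washed with saline, blotted, weighed and γ-counted to give percent injected dose/g. Time-course values are averages of male and female rats.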

Rattus norvegicus [4] = experiment: Biodistribution of compound in rat bone marrow at 1440 min after intravenous administration; type: ADME, organism-based; conditions: in vivo, 24 h; summary of the method: as §1
Rattus norvegicus [5] = experiment: Biodistribution of compound in rat kidney at 180 min after intravenous administration; type: ADME, organism-based; conditions: in vivo, 3 h; summary of the method: as §1
Rattus norvegicus [6] = experiment: Biodistribution of compound in rat muscle at 90 min after intravenous administration; type: ADME, organism-based, Muscle tissue; conditions: in vivo, 1.5 h; summary of the method: as §2
Rattus norvegicus [7] = experiment: Biodistribution of compound in rat lungs at 90 min after intravenous administration; type: ADME, organism-based, Lung; conditions: in vivo, 1.5 h; summary of the method: as §2
Rattus norvegicus [8] = experiment: Biodistribution of compound in rat blood at 5 min after intravenous administration; type: ADME, organism-based; conditions: in vivo; summary of the method: as §1
Rattus norvegicus [9] = experiment: Biodistribution of compound in rat gonads at 90 min after intravenous administration; type: ADME, organism-based, Gonad; conditions: in vivo, 1.5 h; summary of the method: as §1
Rattus norvegicus [10] = experiment: Biodistribution of compound in rat bone marrow at 360 min after intravenous administration; type: ADME, organism-based; conditions: in vivo, 6 h; summary of the method: as §1
Rattus norvegicus [11] = experiment: Biodistribution of compound in rat heart after 5 min of administration; type: ADME, organism-based; conditions: in vivo
Summary of the method: (§3)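 Female Sprague-Dawley rats (150–200 g) received the 99mTc complex in normal saline (~12.5 μCi/mL) via a lateral tail vein at ~25 μCi/kg. They were killed by cervical dislocation 5 min after injection. Tissues were washed with saline, blotted, weighed and γ-counted, and the read-out was percent injected dose per g tissue.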

Rattus norvegicus [12] = experiment: Biodistribution of compound in rat kidney at 1440 min after intravenous administration; type: ADME, organism-based; conditions: in vivo, 24 h; summary of the method: as §1
Rattus norvegicus [13] = experiment: Biodistribution of compound in rat brain after 5 min of administration; type: ADME, organism-based; conditions: in vivo
Rattus norvegicus [14] = organism: Rattus norvegicus; experiment: The compound was tested for the plasma binding in rat; type: ADME, organism-based
Rattus norvegicus [15] = experiment: Biodistribution of compound in rat urine at 1440 min after intravenous administration; type: ADME, organism-based; conditions: in vivo, 24 h; summary of the method: as §2
Rattus norvegicus [16] = experiment: Biodistribution of compound in rat lungs at 180 min after intravenous administration; type: ADME, organism-based, Lung; conditions: in vivo, 3 h; summary of the method: as §2
Rattus norvegicus [17] = experiment: Biodistribution of compound in rat heart at 180 min after intravenous administration; type: ADME, organism-based; conditions: in vivo, 3 h; summary of the method: as §1
Rattus norvegicus [18] = experiment: Biodistribution of compound in rat heart at 360 min after intravenous administration; type: ADME, organism-based; conditions: in vivo, 6 h; summary of the method: as §1
Rattus norvegicus [19] = experiment: Biodistribution of compound in rat liver at 45 min after intravenous administration; type: ADME, organism-based; conditions: in vivo, 0.75 h; summary of the method: as §2
Rattus norvegicus [20] = experiment: Biodistribution of compound in rat kidney at 90 min after intravenous administration; type: ADME, organism-based; conditions: in vivo, 1.5 h; summary of the method: as §1
Rattus norvegicus [21] = experiment: Biodistribution of compound in rat eye at 5 min after intravenous administration; type: ADME, organism-based; conditions: in vivo; summary of the method: as §1
Rattus norvegicus [22] = experiment: Biodistribution of compound in rat bone at 45 min after intravenous administration; type: ADME, organism-based, Bone element; conditions: in vivo, 0.75 h; summary of the method: as §1
Rattus norvegicus [23] = experiment: Biodistribution of compound in rat liver at 180 min after intravenous administration; type: ADME, organism-based; conditions: in vivo, 3 h; summary of the method: as §1
Rattus norvegicus [24] = experiment: Biodistribution of compound in rat eye at 45 min after intravenous administration; type: ADME, organism-based; conditions: in vivo, 0.75 h; summary of the method: as §1
Rattus norvegicus [25] = experiment: Biodistribution of compound in rat heart at 90 min after intravenous administration; type: ADME, organism-based; conditions: in vivo, 1.5 h; summary of the method: as §1
Rattus norvegicus [26] = experiment: Biodistribution of compound in rat bone at 180 min after intravenous administration; type: ADME, organism-based, Bone element; conditions: in vivo, 3 h; summary of the method: as §1
Rattus norvegicus [27] = experiment: Biodistribution of compound in rat bone at 1440 min after intravenous administration; type: ADME, organism-based, Bone element; conditions: in vivo, 24 h; summary of the method: as §1
Rattus norvegicus [28] = experiment: Biodistribution of compound in rat blood at 180 min after intravenous administration; type: ADME, organism-based; conditions: in vivo, 3 h; summary of the method: as §1
Rattus norvegicus [29] = experiment: Biodistribution of compound in rat liver at 5 min after intravenous administration; type: ADME, organism-based; conditions: in vivo; summary of the method: as §2
Rattus norvegicus [30] = experiment: Biodistribution of compound in rat lungs at 5 min after intravenous administration; type: ADME, organism-based, Lung; conditions: in vivo; summary of the method: as §2
Rattus norvegicus [31] = experiment: Biodistribution of compound in rat blood after 5 min of administration; type: ADME, organism-based; conditions: in vivo; summary of the method: as §3
Rattus norvegicus [32] = experiment: Biodistribution of compound in rat gonads at 45 min after intravenous administration; type: ADME, organism-based, Gonad; conditions: in vivo, 0.75 h; summary of the method: as §1
Rattus norvegicus [33] = experiment: Biodistribution of compound in rat heart at 45 min after intravenous administration; type: ADME, organism-based; conditions: in vivo, 0.75 h; summary of the method: as §1
Rattus norvegicus [34] = experiment: Biodistribution of compound in rat liver after 5 min of administration; type: ADME, organism-based; conditions: in vivo; summary of the method: as §3
Rattus norvegicus [35] = experiment: Biodistribution of compound in rat bone marrow at 45 min after intravenous administration; type: ADME, organism-based; conditions: in vivo, 0.75 h; summary of the method: as §1
Rattus norvegicus [36] = experiment: Biodistribution of compound in rat bone at 90 min after intravenous administration; type: ADME, organism-based, Bone element; conditions: in vivo, 1.5 h; summary of the method: as §1

Bis(1,3,5-trimethylbenzene)technetium gave a Dose/ml (Rattus norvegicus [1]) of 0.52 % dose, a Dose/g (Rattus norvegicus [2]) of 0.044 % dose and a Dose/g (Rattus norvegicus [3]) of 26 % dose/organ. The Dose/g (Rattus norvegicus [4]) was 0.02 % dose/organ, the Dose/g (Rattus norvegicus [5]) was 1.9 % dose and the Dose/g (Rattus norvegicus [6]) was 25 % dose/organ. For the same substance, the Dose/g (Rattus norvegicus [7]) was 0.6 % dose/organ, the Dose/ml (Rattus norvegicus [8]) was 2.67 % dose and the Dose/g (Rattus norvegicus [9]) was 0.067 % dose. For the same substance, the Dose/g (Rattus norvegicus [10]) was 0.09 % dose/organ, the Dose/g (Rattus norvegicus [11]) was 1.9% and the Dose/g (Rattus norvegicus [12]) was 0.4 % dose. The Dose/g (Rattus norvegicus [13]) was 0.1%, the Plasma binding (Rattus norvegicus [14]) was 11% and the Dose/ml (Rattus norvegicus [15]) was 26 % dose. The Dose/g (Rattus norvegicus [16]) was 0.48 % dose/organ, the Dose/g (Rattus norvegicus [17]) was 1 % dose and the Dose/g (Rattus norvegicus [18]) was 1.14 % dose. The Dose/g (Rattus norvegicus [19]) was 3.1 % dose, the Dose/g (Rattus norvegicus [20]) was 2 % dose/organ and the Dose/g (Rattus norvegicus [21]) was 0.041 % dose. The Dose/g (Rattus norvegicus [22]) was 1.8 % dose/organ, the Dose/g (Rattus norvegicus [23]) was 1.9 % dose/organ and the Dose/g (Rattus norvegicus [24]) was 0.028 % dose. It also gave a Dose/g (Rattus norvegicus [25]) of 1.17 % dose, a Dose/g (Rattus norvegicus [26]) of 1.5 % dose/organ and a Dose/g (Rattus norvegicus [27]) of 0.8 % dose/organ. It also gave a Dose/ml (Rattus norvegicus [28]) of 0.67 % dose, a Dose/g (Rattus norvegicus [29]) of 10.4 % dose/organ and a Dose/g (Rattus norvegicus [30]) of 1.15 % dose/organ. It also gave a Dose/g (Rattus norvegicus [31]) of 0.096%, a Dose/g (Rattus norvegicus [32]) of 0.86 % dose and a Dose/g (Rattus norvegicus [33]) of 1.2 % dose. The Dose/g (Rattus norvegicus [34]) was 0.98%, the Dose/g (Rattus norvegicus [35]) was 0.36 % dose/organ and the Dose/g (Rattus norvegicus [36]) was 1.4 % dose/organ.
